# Assay outcomes from PubChem.
# TAAR1 agonist – human TAAR1 agonists, primary screen, Fluo-8 calcium fluorescence, CHO RD-HGA16 cells | activation, % at 3 µM | vehicle wells 0%, saturating PEA agonist 100% | 0.99% of 360,000 active | Trace amine-associated receptor 1 (Homo sapiens), Q96RJ0 | AID 624467, 2012;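 active = activation above the mean activation of all test compounds in the run plus 3 SD, cut at about 38% in these data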
# Target sequence (Q96RJ0 whole entry, looked up): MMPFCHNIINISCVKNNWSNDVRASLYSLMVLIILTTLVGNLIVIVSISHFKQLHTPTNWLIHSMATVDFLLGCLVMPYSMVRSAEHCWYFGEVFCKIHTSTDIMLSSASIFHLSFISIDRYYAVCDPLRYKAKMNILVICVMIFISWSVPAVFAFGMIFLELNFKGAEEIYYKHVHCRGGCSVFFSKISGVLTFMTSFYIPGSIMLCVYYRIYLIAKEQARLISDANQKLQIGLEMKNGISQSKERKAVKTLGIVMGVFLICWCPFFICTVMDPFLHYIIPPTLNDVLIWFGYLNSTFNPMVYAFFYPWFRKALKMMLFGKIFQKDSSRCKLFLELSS
#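 System: CHO RD-HGA16 cells carrying human TAAR1 plus Gα16; Incubation: 17-24 h seeding, 75 min 37 °C dye, 30 min RT; Measured by: Fluo-8 fluorescence, 5 s baseline then 140 s kinetic read; Control set: DMSO and PEA EC100; Replication: single well for each compound.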
# OXTR agonist – human OXTR agonists, primary screen, fluorescence, CHO-OTR cells, Fluo-8 calcium. 0.32% of 320,000 active. activation, % at 3 µM. Oxytocin receptor (Homo sapiens), P30559. Fluo-8 calcium fluorescence; normalized: DMSO 0%, oxytocin 100%;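 active = activation above the mean of all tested compounds plus 3 SD, cutoff set per screening run, cut at about 20% in these data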;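 also: peak over basal fluorescence ratio from a 100 s FLIPR kinetic read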
# OXTR potentiator – human OXTR potentiators, primary screen, fluorescence, CHO-OTR cells, Fluo-8 calcium; Oxytocin receptor (Homo sapiens), P30559; Fluo-8 calcium fluorescence, potentiator mode; 0% = oxytocin EC15, 100% = EC100; activation, % at 3 µM; 0.061% of 320,000 active; AID 2445, 2010;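 active = activation above that plate's cutoff, the mean activation of tested compounds plus 3 SD, cut at about 6.6% in these data, passing the limit was not always enough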;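 also: 100% uses oxytocin at 75 nM as the full agonist control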
#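 Dosing: Single dose, 3.0 µM nominal final compound concentration | Material: Human OTR in CHO cells | Technique: Kinetic Fluo-8 calcium fluorescence | Benchmarks: EC15 oxytocin alone as 0%, 75 nM oxytocin as 100% | Probe or stimulus: Oxytocin at about EC15, sub-maximal agonist stimulus | Incubation: Compound 6 min at room temperature before oxytocin, 100 s read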
# TAAR1 antag – human TAAR1 antagonists, primary screen, Fluo-8 calcium fluorescence, CHO RD-HGA16 cells; Trace amine-associated receptor 1 (Homo sapiens), Q96RJ0; antagonist; inhibition, % at 3 µM; 1.5% of 360,000 active; AID 624466, 2012;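 active = inhibition above a per-plate cutoff, the mean inhibition of test compounds on that plate plus 3 SD, cut at about 49% in these data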;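 also: 0% = DMSO plus EC80 beta-PEA response and 100% = DMSO alone without agonist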
#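 Test system – hTAAR1-expressing CHO RD-HGA16 cells, Gα16-coupled · Reagent – β-PEA at EC80 concentration, post-compound challenge · Compound dosing – 3 µM, single point · Timing – 140 s kinetic read after compound, 140 s after agonist · Detection – Fluo-8 intracellular calcium dye fluorescence, real-time kinetic reads · Control set – DMSO and EC80 PEA controls · Repeats – n of 1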
# V1aR counter – agonists of human V1a receptor, primary screen, counter-screen for OXTR agonist project, fluorescence, CHO-V1R cells. Fluo-8 calcium fluorescence, agonist mode; 0% DMSO, 100% 3 nM vasopressin. activation, % at 3 µM. Vasopressin V1a receptor (Homo sapiens), P37288. AID 2797, 2010. 0.25% of 320,000 active;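 active = activation above the mean activation of all tested compounds plus 3 SD, per screening run, cut at about 20% in these data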;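 also: signal is peak over basal fluorescence ratio across a 100 second FLIPR read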
# Target sequence (P37288 whole entry, looked up): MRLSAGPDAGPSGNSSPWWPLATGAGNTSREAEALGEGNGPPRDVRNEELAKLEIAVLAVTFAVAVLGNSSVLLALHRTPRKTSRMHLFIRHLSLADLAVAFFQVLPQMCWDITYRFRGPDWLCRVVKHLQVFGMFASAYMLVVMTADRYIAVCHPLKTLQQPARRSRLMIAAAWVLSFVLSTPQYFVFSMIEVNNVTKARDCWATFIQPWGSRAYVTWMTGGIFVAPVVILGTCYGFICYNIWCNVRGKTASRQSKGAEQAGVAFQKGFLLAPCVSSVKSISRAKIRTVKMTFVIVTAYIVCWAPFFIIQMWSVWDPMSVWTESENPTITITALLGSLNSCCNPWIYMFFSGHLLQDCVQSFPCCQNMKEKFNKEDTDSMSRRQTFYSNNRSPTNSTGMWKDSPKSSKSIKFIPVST
# TAAR1 nonsel count – nonselective antagonists in TAAR1 counter-screen cells, counter-screen for hTAAR1 antagonist project, cell-based, fluorescence, calcium | 77% of 2,400 active | counterscreen cell line, antagonist mode | AID 651780, 2012 | shares compounds with TAAR1 antag | inhibition, % at 3 µM; in the data active = inhibition above about 22%;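 also: CHO-Ga16 host cells stimulated with ATP at an EC80 level; 0% = agonist EC80 plus vehicle and 100% = vehicle without agonist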
# TAAR1 antag conf – human TAAR1 antagonists, retest of hits, confirmation, cell-based, fluorescence. shares compounds with TAAR1 antag. TAAR1-expressing cells, fluorescence antagonist read-out. inhibition, % at 3 µM. 40% of 2,400 active; in the data active = inhibition above about 49%;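 also: CHO-Ga16 host cells challenged with agonist PEA near its EC80; 0% = agonist at EC80 plus vehicle and 100% = vehicle with no agonist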
# Ga16 nonsel ag – calcium activation in Ga16-expressing cells, counter-screen for TAAR1 antagonist project, cell-based, fluorescence; shares compounds with TAAR1 antag; agonist counterscreen; activation, % at 3 µM; 18% of 2,400 active; in the data active = activation above about 12%;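 also: 0% = vehicle wells and 100% = saturating stimulus response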
# TAAR1 ag count – TAAR1 activation by candidate antagonists – cell-based, fluorescence, counter-screen for TAAR1 antagonist project; shares compounds with TAAR1 antag; hTAAR1 cell line, agonist mode; activation, % at 3 µM; 2% of 2,400 active; AID 651955, 2012; in the data active = activation above about 37%;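 also: CHO cells stably expressing TAAR1 with calcium dye readout; 0% = DMSO vehicle and 100% = full agonist response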
# Numbers without * were called inactive; x = no result given. Sampled rows, rich in hits. Any-hit rate of the full collection: about 2.3%.
SMILES,TAAR1 agonist,OXTR agonist,OXTR potentiator,TAAR1 antag,V1aR counter,TAAR1 nonsel count,TAAR1 antag conf,Ga16 nonsel ag,TAAR1 ag count
Cc1sc2ncnc(N3CCC(C(=O)Nc4cc(Cl)ccc4Cl)CC3)c2c1C,1.1,-0.3,-6.1,63.1*,-0.3,30.4*,41.7,2.9,0.0
CSCCC(NS(=O)(=O)c1ccc2c(c1)OCCO2)C(=O)N(C)Cc1ccc(F)cc1 (stereo not drawn),14.8,-0.8,-4.4,76.4*,2.5,30.6*,62.8*,13.2*,12.4
CC(C)(Oc1ccc(Cl)cc1)C(=O)NCC(c1cccs1)N1CCOCC1 (stereo not drawn),9.1,-2.7,-1.6,58.2*,0.8,17.1,23.3,5.1,1.1
COc1ccc(NC(=O)c2cc(-c3ccc(C)o3)nc3ccccc23)c(OC)c1,7.3,-2.8,-3.1,75.0*,-1.1,32.5*,45.9,9.2,6.2
CN(CC(=O)Nc1ccc(OC(F)(F)F)cc1)C1CCCCC1,13.6,-0.1,1.4,-13.0,-1.2,x,x,x,x
O=C(N/N=C/C=C/c1ccccc1[N+](=O)[O-])c1cc(-c2ccccc2)n[nH]1,23.6,2.5,-14.7,60.2*,2.6,23.6*,38.5,8.6,6.6
CCN(CC)c1ccc(C(=O)NNC(=O)C2CCN(c3ncnc4sc(C)c(C)c34)CC2)cc1,8.1,x,x,56.1*,x,25.9*,34.9,7.6,14.8
CCC(C)c1ccc(NC(=O)COc2c(F)c(F)c(C(F)(F)F)c(F)c2F)cc1 (stereo not drawn),0.6,-1.6,-7.9,50.8*,1.3,14.2,16.6,1.1,2.1
S=C(Nc1ccccc1Cl)NC1CCN(Cc2ccccc2)CC1,3.8,4.3,-5.9,-9.8,1.9,x,x,x,x
CCOc1ccc(C(=O)N/N=C/c2cc([N+](=O)[O-])cs2)cc1,1.3,-0.4,-5.3,10.4,0.8,x,x,x,x
COc1cccc(N2CCN(C(=O)C3CCCN(c4ncnc5c4nc4n5CCCCC4)C3)CC2)c1 (stereo not drawn),21.6,0.3,-5.8,54.6*,4.0,34.3*,48.6*,12.3*,17.1
COc1cc(C(=O)N/N=C/c2cc([N+](=O)[O-])cs2)cc(OC)c1OC,-3.9,-1.1,-1.2,102.1*,-0.2,4.2,5.0,0.3,-0.2
CC(=O)c1ccc(NC(=O)c2ccc3snnc3c2)cc1,3.2,1.1,-4.2,-3.7,3.5,x,x,x,x
Cc1ccc(NC(=O)c2ccc(=O)[nH]c2)cc1S(=O)(=O)N1CCCCCC1,0.8,1.4,0.7,-8.8,1.5,x,x,x,x
CCc1c(-c2ccc(F)cc2)ncn1CCc1ccccc1OC,3.1,x,x,-24.5,x,x,x,x,x
C[C@@H]1CNC(=O)c2c(C(=O)N[C@@H](Cc3c[nH]c4ccccc34)C(=O)OC(C)(C)C)ncn21,11.7,x,x,57.8*,x,29.8*,43.3,9.0,11.7
CN(C(=O)CO/N=C/c1ccc(OC(F)F)cc1)C1CCS(=O)(=O)C1 (stereo not drawn),3.1,-1.4,-18.1,2.7,1.5,x,x,x,x
CCOc1ccc(CCn2c(-c3ccco3)nc3ccccc3c2=O)cc1OCC,12.8,-1.1,3.1,57.8*,-1.6,30.9*,45.0,7.2,5.5
C[C@@H]1CN([C@@H](C)CO)C(=O)CCCn2nncc2CO[C@H]1CN(C)C(=O)Nc1ccc(N2CCN(C)CC2)cc1,1.7,x,x,-2.1,x,x,x,x,x
CCOC(=O)C1=C[C@@H](CC)N(S(=O)(=O)c2ccc([N+](=O)[O-])cc2)[C@H]1c1ccccc1,-0.1,x,x,72.1*,x,30.2*,37.9,2.0,4.1
COC(=O)c1ccc(CN2CCCCC2)cc1,1.9,0.8,-5.9,-16.5,0.0,x,x,x,x
O=C(Cc1csc(NC(=O)Nc2cccc(Cl)c2)n1)NCc1ccccn1,14.0,1.8,-9.2,64.7*,3.7,29.1*,39.6,10.3,17.3
Cc1ccc(CCC(=O)Nc2ccc(C)c(C)c2)o1,6.5,-2.7,-3.0,-7.4,-1.2,x,x,x,x
COc1ccc(Cl)cc1Cn1c(C)c(C(=O)NCc2ccc3c(c2)OCCO3)sc1=O,7.0,x,x,56.1*,x,22.9*,38.6,6.6,6.8
CCN1CCN(C(=O)C2CCN(c3nnc(-n4c(C)ccc4C)s3)CC2)CC1,-0.1,0.4,-7.4,3.1,0.2,x,x,x,x
SMILES,TAAR1 agonist,OXTR agonist,OXTR potentiator,TAAR1 antag,V1aR counter,TAAR1 nonsel count,TAAR1 antag conf,Ga16 nonsel ag,TAAR1 ag count
Oc1ccccc1N=N/C(=N/Nc1ccccc1O)c1ccccc1,1.4,-0.2,3.1,-1.9,0.1,x,x,x,x
CCCn1c(NC(=O)c2ccco2)nc2ccccc21,0.3,-1.7,-0.9,5.7,-0.5,x,x,x,x
O=C(Nc1ccc(F)cc1F)c1ccc2c(c1)[nH]c(=O)n2Cc1ccc(F)cc1,3.5,4.3,-17.2,-6.4,4.4,x,x,x,x
COc1ccc(C(=O)N/N=C/c2ccc(OC)c(OS(=O)(=O)c3ccccc3)c2)cc1,4.4,-0.6,-1.7,70.6*,-0.2,18.6,32.8,4.7,0.3
CCCN(CCC)Cc1cc(=O)oc2cc(C)cc(C)c12,3.6,x,x,-22.6,x,x,x,x,x
Cc1ccc2nc(NS(=O)(=O)c3cn(C)nc3C)sc2c1,2.0,0.4,3.9,-26.2,6.0,x,x,x,x
O=C(CCCCCNc1nc(=S)[nH]c2ccccc12)NCc1ccccc1Cl,7.2,0.0,-21.8,-4.2,-0.6,x,x,x,x
COc1cc(/C=C2/C(=N)N3C=CSC3=NC2=O)ccc1OCCCOc1c(C)cccc1C,0.5,-1.2,-12.1,43.9,-1.1,x,x,x,x
COc1ccc(Nc2cc(C(=O)NCc3ccco3)c3ccccc3n2)c(OC)c1,8.1,-0.7,-3.0,50.8*,-0.3,9.1,23.6,6.3,3.4
